Activity calls are given as the source filed them.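 Rule for the calls, unless noted: active = viability at or under a set limit in both replicates, limit being median viability minus 3 SD (cut at about 48% in these data, passing the limit was not always enough); inconclusive = at or under the limit in just one replicate; inactive = at or above the limit in both replicates.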

Assay [1] in a line: Her2 expression decrease, cell viability multiplex – SKBR3 breast tumor cells, AlphaScreen, ATP viability, primary screen (AID 461;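 active = Her2 level under about 52% in both replicate screens, with viability over 70% of control, limit read from the data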;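 for Her2 level: lower value means less Her2 protein in the cells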;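 for viability: percent of carrier control wells set as 100% viability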). Conditions: SKBR3 Her2 protein level, 18-24 h, measured here: SKBR3 viability, ATP luminescence, at 10 µM. (In Alpha technology, singlet oxygen from a donor bead excites a nearby acceptor bead.)
Assay [2] deals with Receptor tyrosine-protein kinase erbB-2 (Homo sapiens) (UniProt P04626). The assay is described as above. Conditions: 18-24 h, at 10 µM, stronger effect = lower value.
Assay [3] in a line: reduced viability of SK-BR-3 breast cancer cells – cell-based, 24 h, human, pilot screen (AID 572;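 active = viability at or below 10% of carrier control in both of two separate runs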;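 note: compound exposure lasted between 18 and 24 h rather than exactly 24 h; 100% = carrier-treated control wells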). The settings on record: SK-BR-3 viability, CellTiter-Glo luminescence, at 10 µM, stronger effect = lower value. On the technique in general: ATP-based viability assays read luminescence as a measure of living cells.
A short description of assay [4]: HUVEC growth inhibition – cell-based, human, primary screen (AID 575;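 active = viability at or below 30% in both replicate assays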;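 note: 100% = median of untreated cell wells with 0.1% DMSO on each plate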). Conditions: HUVEC proliferation, CellTiter-Glo luminescence, 72 h; at 10 µM; stronger effect = lower value. A digest of the protocol: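 Material: primary human umbilical vein endothelial cells / Schedule: 72 h exposure, 37 °C, 5% CO2, 30 min RT equilibration / Signal: ATP-based CellTiter-Glo luminescent read / Read-out basis: percent of median DMSO-control luminescence / Control set: 32 DMSO-only cell-control wells (high), 32 MePR drug-control wells (low) per plate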

Assay [5] is described as follows: H69AR cell proliferation blockers – human, duplicate replicates, primary screen (AID 580).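 Note: 100% = mean luminescence of untreated wells and 0% = no signal.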 The settings on record: H69AR lung tumor cells viability, ATP luminescence, 72 h; at 10 µM; stronger effect = lower value.
A short description of assay [6]: MRP1 drug-resistance reversers in H69AR cells – cell-based, doxorubicin co-treatment, pilot screen (AID 601;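 active = viability loss from added drug above about 55%, and viability with drug at most 40%, in both replicates, limit read from the data, passing the limit was not always enough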). The settings on record: CellTiter-Glo, 72 h, at 10 µM; for differential viability (reversal): stronger effect = higher value.
A short description of assay [7]: yeast transport mutant growth inhibition pilot in 384-well plates, post-Golgi transport modulator project (AID 636; in the data active = inhibition above about 31%). Conditions: absorbance 615 nm, about 18 h, stronger effect = higher value.
The nature of assay [8]: growth suppression of yeast trafficking mutant, preliminary HTS, modulators of trafficking downstream of Golgi apparatus project, 1536-format plate, OD 615 nm (AID 637; in the data active = inhibition above about 30%). Conditions: yeast transport mutant growth, absorbance 615 nm, 18 h; stronger effect = higher value.
[9] abbreviates: H69AR cells + 2 uM doxorubicin, measured here: viability with 2 uM doxorubicin, stronger effect = lower value.
Where [10] appears, read: H69AR cells, compound alone cytotoxicity.

Chain of Receptor tyrosine-protein kinase erbB-2 (Homo sapiens) (P04626 whole entry, looked up): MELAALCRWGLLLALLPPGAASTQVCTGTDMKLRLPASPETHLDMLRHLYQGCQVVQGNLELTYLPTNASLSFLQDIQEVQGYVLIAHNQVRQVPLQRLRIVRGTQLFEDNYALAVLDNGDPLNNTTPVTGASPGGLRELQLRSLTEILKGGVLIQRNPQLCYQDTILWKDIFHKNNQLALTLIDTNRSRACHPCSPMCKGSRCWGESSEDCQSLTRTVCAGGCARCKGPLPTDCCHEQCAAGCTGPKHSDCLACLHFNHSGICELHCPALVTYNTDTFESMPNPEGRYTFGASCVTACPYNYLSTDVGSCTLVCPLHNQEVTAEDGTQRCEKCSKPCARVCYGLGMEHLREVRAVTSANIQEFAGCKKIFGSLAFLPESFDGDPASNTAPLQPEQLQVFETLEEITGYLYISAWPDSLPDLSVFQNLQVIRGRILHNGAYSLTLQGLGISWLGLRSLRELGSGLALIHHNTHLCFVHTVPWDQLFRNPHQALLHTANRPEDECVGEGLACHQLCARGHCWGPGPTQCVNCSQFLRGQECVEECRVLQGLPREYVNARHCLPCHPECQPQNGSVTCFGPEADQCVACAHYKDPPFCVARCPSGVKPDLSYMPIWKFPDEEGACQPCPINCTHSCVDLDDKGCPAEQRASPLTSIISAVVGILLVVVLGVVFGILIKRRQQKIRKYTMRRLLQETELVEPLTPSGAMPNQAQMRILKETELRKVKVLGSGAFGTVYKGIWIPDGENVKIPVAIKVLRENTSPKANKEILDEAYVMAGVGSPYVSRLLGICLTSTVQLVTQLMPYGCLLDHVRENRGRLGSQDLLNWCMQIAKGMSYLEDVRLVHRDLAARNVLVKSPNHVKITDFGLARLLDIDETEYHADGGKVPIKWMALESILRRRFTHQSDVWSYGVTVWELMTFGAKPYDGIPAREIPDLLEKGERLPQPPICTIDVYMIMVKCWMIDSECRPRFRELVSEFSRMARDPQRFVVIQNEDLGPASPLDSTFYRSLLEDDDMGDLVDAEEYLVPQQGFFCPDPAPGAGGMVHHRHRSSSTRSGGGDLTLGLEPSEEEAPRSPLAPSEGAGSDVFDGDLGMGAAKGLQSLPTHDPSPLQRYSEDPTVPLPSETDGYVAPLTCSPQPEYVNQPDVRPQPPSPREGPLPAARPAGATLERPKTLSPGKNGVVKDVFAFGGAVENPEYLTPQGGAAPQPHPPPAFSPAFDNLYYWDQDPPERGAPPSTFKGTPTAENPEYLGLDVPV

Broadly, the viability is a read-out of living cells in per cent, often relative to untreated cells. For orientation: inhibition means the relative decrease from the control value, in per cent. In the case of `CCOC(=O)C1CCCN(C(=O)c2ccc3c(=O)n(CCOC)c(=S)[nH]c3c2)C1` (stereo not given), the viability was 94% in assay [1]; 94% (inactive) in assay [3]; 80.6% (inactive) in assay [4]; 88.6% (inactive) in assay [5]; 77.1% in assay [6] (setting [9]); 88.6% in assay [6] (setting [10]). Also, the Her2 level in assay [2] is 83% (inactive). Moreover, in assay [6] (H69AR cells + 2 uM doxorubicin), the differential viability (reversal) was 11.5% (inactive). The figures for the inhibition in assay [7] and in assay [8] were -4.8% (inactive) and -0.33% (inactive), respectively.
For `Cc1ccc(-n2ncc(C(=O)N3CCc4ccccc4C3)c2NC(=O)c2ccco2)cc1C`, the viability in assay [1] was 94%; in assay [3], 94% (inactive); in assay [4], 83.6% (inactive); in assay [5], 86.1% (inactive); in assay [6] (setting [9]), 89.9%; in assay [6] (setting [10]), 86.1%. The Her2 level in assay [2] is 92% (inactive). The differential viability (reversal) in assay [6] (H69AR cells + 2 uM doxorubicin) was -3.83% (inactive). Also, the values for the inhibition in assay [7] and in assay [8] were -0.13% (inactive) and -3.44% (inactive), respectively.
Consider `CC(C)(C)OC(=O)N1CCC(C(=O)N2CCCCCC2)CC1`, for which the viability in assay [1] is 94%; in assay [3] it was 94% (inactive); in assay [4], 102% (inactive); in assay [5], 107% (inactive); in assay [6] (setting [9]) it was 86.2%; in assay [6] (setting [10]) it was 107%. In addition, the Her2 level in assay [2] is 87.5% (inactive). Further, in assay [6] (H69AR cells + 2 uM doxorubicin), the differential viability (reversal) is 21.3% (inactive). Moreover, the results for the inhibition in assay [7] and in assay [8] were -1.71% (inactive) and -6.36% (inactive), respectively.
As to `CC(=O)c1ccc(NS(=O)(=O)c2ccccc2)cc1`, the viability is 95% in assay [1]; 95% (inactive) in assay [3]; 91.5% (inactive) in assay [4]; 98.6% (inactive) in assay [5]; 91.6% in assay [6] (setting [9]); 98.6% in assay [6] (setting [10]). The Her2 level in assay [2] was 137% (inactive). Besides, in assay [6] (H69AR cells + 2 uM doxorubicin), the differential viability (reversal) was 7.02% (inactive). Moreover, the inhibition in assay [7] is 4.42% (inactive); in assay [8], 5.33% (inactive).
As to `COC(=O)COc1nc(C)c(Br)c(OC)n1`, the viability in assay [1] is 96.5%; in assay [3], 96.5% (inactive); in assay [4], 105% (inactive); in assay [5], 116% (inactive); in assay [6] (setting [9]), 90%; in assay [6] (setting [10]), 116%. Further, the Her2 level in assay [2] is 99% (inactive). The differential viability (reversal) in assay [6] (H69AR cells + 2 uM doxorubicin) was 25.9% (inactive). Besides, the inhibition in assay [7] is -3.95% (inactive); in assay [8] it was 7.54% (inactive).
With `Cc1ccc2oc(-c3ccccc3C(=O)O)cc(=O)c2c1`, the viability in assay [1] was 88.5%; in assay [3] it was 88.5% (inactive); in assay [4], 89.3% (inactive); in assay [5], 101% (inactive); in assay [6] (setting [9]) it was 103%; in assay [6] (setting [10]), 101%. Also, the Her2 level in assay [2] was 84.5% (inactive). Further, the differential viability (reversal) in assay [6] (H69AR cells + 2 uM doxorubicin) is -2.34% (inactive). The results for the inhibition in assay [7] and in assay [8] were -6.93% (inactive) and 6.07% (inactive), respectively.
In the case of `O=C(O)CCCCCNc1nc(=S)[nH]c2ccccc12`, the viability in assay [1] is 107%; in assay [3] it was 107% (inactive); in assay [4], 99.7% (inactive); in assay [5] it was 89.3% (inactive); in assay [6] (setting [9]), 79%; in assay [6] (setting [10]) it was 89.3%. Also, the Her2 level in assay [2] was 99% (inactive). In addition, the differential viability (reversal) in assay [6] (H69AR cells + 2 uM doxorubicin) is 10.3% (inactive). Moreover, the inhibition in assay [7] was -5.92% (inactive); in assay [8], -1.59% (inactive).
`O=C1N=C(N2CCOCC2)CS1`: the viability in assay [1] is 108%; in assay [3], 108% (inactive); in assay [4] it was 103% (inactive); in assay [5], 104% (inactive); in assay [6] (setting [9]), 98.3%; in assay [6] (setting [10]), 104%. In addition, the Her2 level in assay [2] was 110% (inactive). The differential viability (reversal) in assay [6] (H69AR cells + 2 uM doxorubicin) is 5.3% (inactive). For the same molecule, the inhibition in assay [7] was -4.27% (inactive); in assay [8] it was -1.45% (inactive).
As to `Clc1ccc(Cn2ncc3c(NCc4cccnc4)ncnc32)cc1`, the viability is 77.5% in assay [1]; 77.5% (inactive) in assay [3]; 90.5% (inactive) in assay [4]; 92% (inactive) in assay [5]; 96.1% in assay [6] (setting [9]); 92% in assay [6] (setting [10]). Also, in assay [2], the Her2 level was 86% (inactive). In addition, the differential viability (reversal) in assay [6] (H69AR cells + 2 uM doxorubicin) is -4.09% (inactive). The inhibition in assay [7] is -0.53% (inactive); in assay [8], 3.77% (inactive).
As to `CC(=O)N1CCc2cc(S(=O)(=O)CCC(=O)N3CCN(c4ccccn4)CC3)ccc21`, the viability was 91.5% in assay [1]; 91.5% (inactive) in assay [3]; 105% (inactive) in assay [4]; 98% (inactive) in assay [5]; 91.6% in assay [6] (setting [9]); 98% in assay [6] (setting [10]). Moreover, the Her2 level in assay [2] was 98% (inactive). For the same molecule, the differential viability (reversal) in assay [6] (H69AR cells + 2 uM doxorubicin) is 6.38% (inactive). The figures for the inhibition in assay [7] and in assay [8] were 4.67% (inactive) and 12% (inactive), respectively.
For the molecule `C=CS(=O)(=O)c1ccc(Oc2ccc(S(=O)(=O)C=C)cc2)cc1`, the viability was 243% in assay [1]; 243% (inactive) in assay [3]; 97% (inactive) in assay [4]; 1.27% (active) in assay [5]; 0.865% in assay [6] (setting [9]); 1.27% in assay [6] (setting [10]). For the same molecule, the Her2 level in assay [2] is 21% (active). In addition, the differential viability (reversal) in assay [6] (H69AR cells + 2 uM doxorubicin) was 0.405% (inactive). The inhibition in assay [7] was -4.67% (inactive); in assay [8], 1.77% (inactive).
Turning to `COCCNC(=O)CN1CCN(C(c2ccccc2)c2ccccc2)CC1`, the viability in assay [1] is 86%; in assay [3] it was 86% (inactive); in assay [4], 84.3% (inactive); in assay [5] it was 93.1% (inactive); in assay [6] (setting [9]), 92.2%; in assay [6] (setting [10]) it was 93.1%. Besides, in assay [2], the Her2 level is 117% (inactive). Further, the differential viability (reversal) in assay [6] (H69AR cells + 2 uM doxorubicin) was 0.91% (inactive). The inhibition in assay [7] is -0.39% (inactive); in assay [8] it was -5.08% (inactive).
For `O=c1c2c3c(sc2n2cnnc2n1CCc1ccccc1)CCCC3`, the viability in assay [1] was 96.5%; in assay [3], 96.5% (inactive); in assay [4], 57.7% (inactive); in assay [5], 77.1% (inactive); in assay [6] (setting [9]), 68.1%; in assay [6] (setting [10]), 77.1%. The Her2 level in assay [2] is 78.5% (inactive). The differential viability (reversal) in assay [6] (H69AR cells + 2 uM doxorubicin) is 8.96% (inactive). Also, the figures for the inhibition in assay [7] and in assay [8] were -3.47% (inactive) and 6.45% (inactive), respectively.
As to `Cc1ccc(C(=O)OCC(=O)c2ccc(Cl)s2)s1`, the viability in assay [1] is 93.5%; in assay [3], 93.5% (inactive); in assay [4], 96% (inactive); in assay [5], 97.4% (inactive); in assay [6] (setting [9]), 90.8%; in assay [6] (setting [10]), 97.4%. Also, the Her2 level in assay [2] is 101% (inactive). For the same molecule, the differential viability (reversal) in assay [6] (H69AR cells + 2 uM doxorubicin) was 6.55% (inactive). Moreover, the results for the inhibition in assay [7] and in assay [8] were -0.93% (inactive) and -10.3% (inactive), respectively.

Source of the values: PubChem BioAssay.
